Legend:
[1] = target: T1, Integrin alpha-IIb/beta-3 (Homo sapiens, UniProt P05106+P08514); test: Equilibrium dissociation constant was measured from displacement of L-762,745 from Fibrinogen receptor of human platelets by flow cytometry
Target sequence in this assay (P05106 27-788 limits assumed): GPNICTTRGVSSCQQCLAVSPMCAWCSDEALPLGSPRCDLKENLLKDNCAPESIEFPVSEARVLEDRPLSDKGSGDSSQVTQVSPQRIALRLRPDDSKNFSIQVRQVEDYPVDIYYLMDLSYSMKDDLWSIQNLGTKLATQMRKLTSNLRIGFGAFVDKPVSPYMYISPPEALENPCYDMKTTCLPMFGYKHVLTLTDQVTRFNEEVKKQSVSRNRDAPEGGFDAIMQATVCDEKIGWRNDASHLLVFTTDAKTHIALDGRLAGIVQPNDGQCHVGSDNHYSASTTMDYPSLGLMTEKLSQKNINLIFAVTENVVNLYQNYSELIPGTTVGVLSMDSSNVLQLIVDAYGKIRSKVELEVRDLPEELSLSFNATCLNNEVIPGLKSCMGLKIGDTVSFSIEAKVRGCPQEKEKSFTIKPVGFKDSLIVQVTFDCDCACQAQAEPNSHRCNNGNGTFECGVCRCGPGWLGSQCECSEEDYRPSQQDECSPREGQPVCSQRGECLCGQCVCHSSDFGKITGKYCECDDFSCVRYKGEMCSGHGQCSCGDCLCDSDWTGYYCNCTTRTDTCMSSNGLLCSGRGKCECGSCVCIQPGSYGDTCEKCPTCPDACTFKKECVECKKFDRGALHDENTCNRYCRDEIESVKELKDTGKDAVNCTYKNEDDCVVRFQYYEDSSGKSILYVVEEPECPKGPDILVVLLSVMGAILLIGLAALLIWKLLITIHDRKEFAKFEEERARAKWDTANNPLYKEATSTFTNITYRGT
Target sequence in this assay (P08514 32-887 limits assumed): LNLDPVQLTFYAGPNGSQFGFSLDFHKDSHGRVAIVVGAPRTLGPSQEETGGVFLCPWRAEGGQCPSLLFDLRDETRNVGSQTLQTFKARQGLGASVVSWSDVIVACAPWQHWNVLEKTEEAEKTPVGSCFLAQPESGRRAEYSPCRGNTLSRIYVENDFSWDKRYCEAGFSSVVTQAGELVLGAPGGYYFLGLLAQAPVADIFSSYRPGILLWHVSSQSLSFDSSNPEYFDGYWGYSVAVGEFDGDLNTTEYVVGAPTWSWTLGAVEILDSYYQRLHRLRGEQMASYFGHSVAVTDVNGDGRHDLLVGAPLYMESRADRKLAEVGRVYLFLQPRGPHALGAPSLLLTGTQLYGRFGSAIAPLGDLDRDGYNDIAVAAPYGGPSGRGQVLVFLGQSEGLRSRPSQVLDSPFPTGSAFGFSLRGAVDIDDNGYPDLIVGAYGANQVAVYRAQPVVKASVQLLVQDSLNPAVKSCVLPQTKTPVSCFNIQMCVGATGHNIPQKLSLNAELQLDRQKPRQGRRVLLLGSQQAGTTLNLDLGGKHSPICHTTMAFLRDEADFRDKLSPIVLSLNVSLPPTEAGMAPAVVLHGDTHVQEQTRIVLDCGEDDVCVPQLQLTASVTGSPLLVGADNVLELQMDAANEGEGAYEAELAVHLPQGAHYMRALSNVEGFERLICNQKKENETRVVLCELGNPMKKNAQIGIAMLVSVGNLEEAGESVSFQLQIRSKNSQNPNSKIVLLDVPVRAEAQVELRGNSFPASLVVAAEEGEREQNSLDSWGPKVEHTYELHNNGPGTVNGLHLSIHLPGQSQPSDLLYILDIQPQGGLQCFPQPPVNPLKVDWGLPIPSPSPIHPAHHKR
Target sequence in this assay (P08514 891-1039 limits assumed): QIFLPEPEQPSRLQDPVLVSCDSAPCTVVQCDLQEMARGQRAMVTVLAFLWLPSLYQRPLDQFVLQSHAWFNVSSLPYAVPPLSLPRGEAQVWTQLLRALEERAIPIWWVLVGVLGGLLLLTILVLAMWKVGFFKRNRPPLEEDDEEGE

[2] = target: T1, Integrin alpha-IIb/beta-3; test: Inhibition of [125I]L-692884 binding to purified GPIIb/IIIa by silicate scintillation proximity assay(SPA); format: protein-complex assay
[3] = target: T1, Integrin alpha-IIb/beta-3; test: Displacement of L-762,745 from Fibrinogen Receptor of human platelets by flow cytometry
Method in brief: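 Resting human gel-filtered platelets at 2 × 10⁶ cells/mL final, incubated 2 h at room temperature with fluorescein-labelled L-762,745 (110 nM final) and competitor at 0.05–1000 nM. Read by flow cytometry (FACScan).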
Target sequence in this assay (P05106 27-788 limits assumed): as the sequence (P05106 27-788 limits assumed) above
Target sequence in this assay (P08514 32-887 limits assumed): as the sequence (P08514 32-887 limits assumed) above
Target sequence in this assay (P08514 891-1039 limits assumed): as the sequence (P08514 891-1039 limits assumed) above

[4] = target: T1, Integrin alpha-IIb/beta-3; test: In vitro inhibition of [125I]L-692884 binding to Fibrinogen receptor by silicate scintillation proximity assay(SPA); format: protein-complex assay

SMILES	Kd [1] [nM]	ED50 [2] [nM]	Kd [3] [nM]	IC50 [4] [nM]
O=C(NC[C@H](NS(=O)(=O)c1ccccc1)C(=O)O)c1cc2sc(CCC3CCNCC3)cc2s1	0.15	–	–	–
CS(=O)(=O)N[C@@H](CNC(=O)c1cc2cc(CCC3CCNCC3)sc2s1)C(=O)O	–	1.2	52	–
O=C(NC[C@H](NS(=O)(=O)c1cccnc1)C(=O)O)c1cc2sc(CCC3CCNCC3)cc2s1	–	0.11	0.08	–
O=C(NC[C@H](NS(=O)(=O)c1ccc(Cl)cc1)C(=O)O)c1cc2cc(CCC3CCNCC3)sc2s1	0.026	–	–	0.09
O=C(NC[C@H](NS(=O)(=O)c1cccs1)C(=O)O)c1cc2cc(CCC3CCNCC3)sc2s1	0.15	–	–	0.04
CCCCS(=O)(=O)N[C@@H](CNC(=O)c1cc2sc(CCC3CCNCC3)cc2s1)C(=O)O	3	–	–	0.21
O=C(NCC(NS(=O)(=O)c1cccnc1)C(=O)O)c1cc2cc(CCC3CCNCC3)sc2s1 (single isomer, unassigned)	28	0.47	–	–
O=C(NC[C@H](NS(=O)(=O)c1cccnc1)C(=O)O)c1cc2cc(C3CCNCC3)sc2s1	22	–	–	0.45
CCOCCS(=O)(=O)N[C@@H](CNC(=O)c1cc2cc(CCC3CCNCC3)sc2s1)C(=O)O	–	0.13	1.2	–
O=C(NC[C@H](NS(=O)(=O)c1cccnc1)C(=O)O)c1cc2cc(CCCC3CCNCC3)sc2s1	17	–	–	0.07
O=C(NC[C@H](NS(=O)(=O)c1cccnc1)C(=O)O)c1ccc2c(c1)C(=O)N(CCC1CCNCC1)C2	2.2	–	–	–
O=C(NC[C@H](NS(=O)(=O)c1ccccc1)C(=O)O)c1cc2cc(CCC3CCNCC3)sc2s1	0.023	–	–	0.03
O=C(NC[C@H](NS(=O)(=O)c1cccnc1)C(=O)O)c1cc2cc(CCC3CCNCC3)sc2s1	0.07	–	–	0.047
O=C(O)CCNC(=O)c1ccc2c(c1)C(=O)N(CCC1CCNCC1)C2	550	–	–	13
O=C(NC[C@H](NS(=O)(=O)c1cccs1)C(=O)O)c1cc2sc(CCC3CCNCC3)cc2s1	0.092	–	–	0.04
CCOCCS(=O)(=O)N[C@@H](CNC(=O)c1cc2sc(CCC3CCNCC3)cc2s1)C(=O)O	–	0.27	1.1	–
CCCCS(=O)(=O)N[C@@H](CNC(=O)c1cc2cc(CCC3CCNCC3)sc2s1)C(=O)O	–	0.12	5.6	–

From ChEMBL document CHEMBL1132259, “Non-peptide GPIIb/IIIa inhibitors. 20. Centrally constrained thienothiophene alpha-sulfonamides are potent, long acting in vivo inhibitors of platelet aggregation” (J Med Chem, 1999)
